# ChEMBL document CHEMBL1944597, “Synthesis and evaluation of non-basic inhibitors of urokinase-type plasminogen activator (uPA)” (Bioorg Med Chem, 2012)
# Key:
# [1] = target: T1, Urokinase-type plasminogen activator (Homo sapiens, UniProt P00749); experiment: Inhibition of human uPA using pyroGlu-Gly-Arg-p-NA.HCl as substrate preincubated for 15 mins prior substrate addition measured for 10 mins by spectrophotometry
# Plasminogen = Plasminogen (Homo sapiens, UniProt P00747); experiment: Inhibition of human plasma plasmin using pyroGlu-Pro-Arg-p-NA.HCl as substrate preincubated for 15 mins prior substrate addition measured for 10 mins by spectrophotometry
# Plasminogen, sequence (P00747 97-580 limits assumed): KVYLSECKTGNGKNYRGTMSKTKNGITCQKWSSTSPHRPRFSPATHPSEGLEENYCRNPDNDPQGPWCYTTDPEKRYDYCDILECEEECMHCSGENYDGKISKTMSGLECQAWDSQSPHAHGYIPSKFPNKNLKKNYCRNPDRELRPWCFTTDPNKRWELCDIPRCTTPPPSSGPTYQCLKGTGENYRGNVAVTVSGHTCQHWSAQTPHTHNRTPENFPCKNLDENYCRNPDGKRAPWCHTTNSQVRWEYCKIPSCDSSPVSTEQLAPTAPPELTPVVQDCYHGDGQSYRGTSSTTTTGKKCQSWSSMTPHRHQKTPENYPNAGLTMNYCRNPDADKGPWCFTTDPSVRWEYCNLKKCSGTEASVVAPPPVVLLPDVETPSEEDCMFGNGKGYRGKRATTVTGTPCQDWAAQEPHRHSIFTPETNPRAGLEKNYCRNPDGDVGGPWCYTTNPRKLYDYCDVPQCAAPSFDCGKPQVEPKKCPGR
# Plasminogen, sequence (P00747 581-810 limits assumed): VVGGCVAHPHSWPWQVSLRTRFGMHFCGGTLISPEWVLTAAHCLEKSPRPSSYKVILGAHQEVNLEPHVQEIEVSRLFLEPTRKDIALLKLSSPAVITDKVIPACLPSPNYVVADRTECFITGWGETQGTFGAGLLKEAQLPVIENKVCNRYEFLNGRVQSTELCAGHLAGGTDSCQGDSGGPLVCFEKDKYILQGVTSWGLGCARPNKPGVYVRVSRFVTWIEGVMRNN
# Summary of the method: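 Plasmin from human plasma, about 5 mU, in Tris buffer pH 7.4, preincubated 15 min at 37 °C with inhibitor (0–250 µM final, DMSO stocks). […] Initial rate was read at 405 nm (0–0.25 AU within 10 min) at 37 °C. Assays ran in duplicate, and IC50 was the concentration halving activity.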
# [2] = target: Tissue-type plasminogen activator (Homo sapiens, UniProt P00750); experiment: Inhibition of recombinant tPA using H-D-Ile-Pro-Arg-pNA.2HCl as substrate preincubated for 15 mins prior substrate addition measured for 10 mins by spectrophotometry
# Tissue-type plasminogen activator, sequence (P00750 whole entry): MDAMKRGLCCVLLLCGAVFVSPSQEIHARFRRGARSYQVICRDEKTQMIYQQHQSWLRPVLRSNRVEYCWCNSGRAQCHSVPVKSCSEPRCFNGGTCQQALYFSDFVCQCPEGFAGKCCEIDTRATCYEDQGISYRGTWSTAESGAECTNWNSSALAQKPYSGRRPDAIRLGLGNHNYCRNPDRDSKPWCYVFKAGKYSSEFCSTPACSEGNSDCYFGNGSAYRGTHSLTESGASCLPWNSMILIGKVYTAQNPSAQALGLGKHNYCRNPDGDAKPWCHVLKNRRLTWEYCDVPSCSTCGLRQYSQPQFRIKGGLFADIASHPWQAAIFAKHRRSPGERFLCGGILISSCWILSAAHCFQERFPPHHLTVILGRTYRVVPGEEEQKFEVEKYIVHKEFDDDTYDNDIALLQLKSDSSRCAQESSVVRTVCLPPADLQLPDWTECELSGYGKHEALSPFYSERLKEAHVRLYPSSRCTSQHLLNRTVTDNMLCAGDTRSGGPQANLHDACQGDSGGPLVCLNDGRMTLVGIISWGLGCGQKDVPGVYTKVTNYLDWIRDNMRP
# Summary of the method: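 Recombinant tPA, about 5 mU, in Tris buffer pH 8.3, with inhibitor at 0–250 µM final from DMSO stocks, preincubated 15 min at 37 °C. […] Initial rate came from 405 nm absorbance (0–0.25 AU, 10 min) at 37 °C, measured in duplicate. IC50 was the inhibitor level reducing activity to 50%.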
# Prothrombin = Prothrombin (Homo sapiens, UniProt P00734); experiment: Inhibition of human plasma thrombin using pyroGlu-Pro-Arg-p-NA.HCl as substrate preincubated for 15 mins prior substrate addition measured for 10 mins by spectrophotometry
# Summary of the method: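 Human plasma thrombin (about 5 mU) in Tris pH 8.3 was given a 15-min 37 °C preincubation with inhibitor at 0–250 µM final, from DMSO stocks. […] Absorbance at 405 nm gave the initial rate over 0–0.25 AU in 10 min, at 37 °C, in duplicate. IC50 was taken as 50% activity loss.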
# [3] = target: T1, Urokinase-type plasminogen activator; experiment: Competitive inhibition of human uPA using pyroGlu-Gly-Arg-p-NA.HCl as substrate preincubated for 15 mins prior substrate addition measured for 10 mins by spectrophotometry
# Summary of the method: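 Human uPA (about 1 mU) in 50 mM Tris pH 8.8 at 37 °C. […] Initial rate taken over 0–0.25 absorbance units in 10 min. Duplicates; IC50 is the concentration giving 50% activity.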
# [4] = target: T1, Urokinase-type plasminogen activator; experiment: Non-competitive inhibition of human uPA using pyroGlu-Gly-Arg-p-NA.HCl as substrate preincubated for 15 mins prior substrate addition measured for 10 mins by spectrophotometry
IC50 [1] [µM],Compound,also measured
> 62,N#Cc1ccc2cc(C(=O)Nc3ccccc3)ccc2c1,–
> 62,Nc1ccc2cc(C(=O)Nc3ccccc3)ccc2c1,–
9,COC(=O)c1cccc(-c2ccc(NC(=O)c3ccc4cc(C#N)ccc4c3)cc2)c1,–
4,COC(=O)c1cccc(-c2ccc(NC(=O)c3ccc4cc(OC)ccc4c3)cc2)c1,IC50 (Plasminogen): 4 µM; IC50 [2]: 8.4 µM; IC50 (Prothrombin): > 62 µM
4.1,COc1ccc2cc(S(=O)(=O)Nc3ccc(-c4cccc(C(F)(F)F)c4)cc3)ccc2c1,IC50 [2]: 13 µM
16,COC(=O)c1cccc(-c2ccc(NS(=O)(=O)c3ccc4ccccc4c3)cc2)c1,–
> 250,N#Cc1ccc2cc(C(=O)Nc3ccc(-c4cccc(C(=O)O)c4)cc3)ccc2c1,–
> 62,COc1ccc2cc(C(=O)Nc3ccccc3)ccc2c1,–
2.6,COc1ccc2cc(C(=O)Nc3ccc(-c4cccc([N+](=O)[O-])c4)cc3)ccc2c1,IC50 (Plasminogen): 31 µM; IC50 [2]: 8.6 µM; IC50 (Prothrombin): > 62 µM
> 62,COc1ccc2cc(S(=O)(=O)Nc3ccc(-c4cccc(C(N)=O)c4)cc3)ccc2c1,–
31,COc1ccc2cc(C(=O)Nc3ccc(-c4ccc(OC)c(OC)c4)cc3)ccc2c1,–
45,NCc1ccc(NC(=O)c2ccc3cc(C(N)=O)ccc3c2)cc1,–
13,N=C(N)c1ccc2cc(C(=O)Nc3ccccc3)ccc2c1,IC50 (Plasminogen): 22 µM; IC50 [2]: 125 µM; IC50 (Prothrombin): 56 µM; Ki [3]: 1.9 µM
> 62,COc1ccc2cc(S(=O)(=O)Nc3ccc(-c4cccc(F)c4)cc3)ccc2c1,–
–,COc1ccc2cc(C(=O)Nc3ccc(-c4cccc(C(F)(F)F)c4)cc3)ccc2c1,IC50 (Plasminogen): 6.5 µM; IC50 [2]: 5.3 µM; IC50 (Prothrombin): > 62 µM; IC50 [4]: 2.1 µM
30,COc1cc(NC(=O)c2ccc3cc(C(N)=O)ccc3c2)cc(OC)c1,–
> 62,O=C(Nc1ccccc1)c1ccc2ccccc2c1,–
62,COc1ccc2cc(S(=O)(=O)Nc3ccc(-c4cccc(N)c4)cc3)ccc2c1,–
3.6,COC(=O)c1cccc(-c2ccc(NC(=O)c3ccc4cc(C(N)=O)ccc4c3)cc2)c1,IC50 (Plasminogen): > 125 µM; IC50 [2]: 11 µM; IC50 (Prothrombin): > 125 µM
31,COc1cccc(-c2ccc(NS(=O)(=O)c3ccc4ccccc4c3)cc2)c1,–
6.4,COc1ccc(-c2ccc(NC(=O)c3ccc4cc(C(N)=O)ccc4c3)cc2OC)cc1,IC50 [2]: 9.7 µM
–,NC(=O)c1ccc2cc(C(=O)Nc3ccc(-c4cccc(C(F)(F)F)c4)cc3)ccc2c1,IC50 (Plasminogen): 6.3 µM; IC50 [2]: 3.4 µM; IC50 (Prothrombin): > 62 µM; IC50 [4]: 2.4 µM
31,COC(=O)c1cccc(-c2ccc(NC(=O)c3ccc4cc(N)ccc4c3)cc2)c1,–
–,NC(=O)c1ccc2cc(C(=O)Nc3ccccc3)ccc2c1,IC50 [4]: 15 µM
20,COc1cccc(-c2ccc(NC(=O)c3ccc4cc(C#N)ccc4c3)cc2)c1,–
> 62,O=C(O)c1ccc2cc(C(=O)Nc3ccccc3)ccc2c1,–
–,CCOC(=O)N1CCN(C(=O)[C@H](Cc2cccc(C(=N)N)c2)NS(=O)(=O)c2c(C(C)C)cc(C(C)C)cc2C(C)C)CC1,Ki [2]: 4.9 µM

IC50 [1] [µM],Compound,also measured
9.8,COC(=O)c1ccc(-c2ccc(NS(=O)(=O)c3ccc4ccccc4c3)cc2)cc1,–
16,COC(=O)c1cccc(-c2ccc(NC(=O)c3ccc4ccccc4c3)cc2)c1,–
8,COc1ccc(-c2ccc(NS(=O)(=O)c3ccc4cc(OC)ccc4c3)cc2OC)cc1,–
4,COc1cccc(-c2ccc(NC(=O)c3ccc4cc(OC)ccc4c3)cc2)c1,IC50 (Plasminogen): 20 µM; IC50 [2]: 21 µM; IC50 (Prothrombin): > 62 µM
8.1,NC(=O)c1ccc2cc(C(=O)Nc3ccc(-c4cccc(Cl)c4)cc3)ccc2c1,–
23,COc1ccc(-c2ccc(NS(=O)(=O)c3ccc4cc(OC)ccc4c3)cc2)cc1,–
6.9,COc1ccc2cc(S(=O)(=O)Nc3ccc(-c4cccc([N+](=O)[O-])c4)cc3)ccc2c1,–
–,C[C@H](NC(=O)[C@@H](CO)NS(=O)(=O)Cc1ccccc1)C(=O)NCc1ccc(C(=N)N)cc1,Ki [2]: 7.4 µM; Ki (Prothrombin): 0.1 µM
0.2,N=C(N)c1ccc(/C=C2/N=C(c3ccccc3)OC2=O)cc1,IC50 (Plasminogen): > 100 µM; IC50 [2]: > 100 µM; IC50 (Prothrombin): > 100 µM
> 62,COC(=O)c1ccc2cc(C(=O)Nc3ccccc3)ccc2c1,–
2.9,COc1cccc(-c2ccc(NC(=O)c3ccc4cc(C(N)=O)ccc4c3)cc2)c1,IC50 (Plasminogen): 12 µM; IC50 [2]: 5.7 µM; IC50 (Prothrombin): > 62 µM
7,COC(=O)c1cccc(-c2ccc(NC(=O)c3ccc4cc(Cl)ccc4c3)cc2)c1,–
8,COc1ccc2cc(S(=O)(=O)Nc3ccc(-c4ccc(OC)c(OC)c4)cc3)ccc2c1,–
11,COC(=O)c1cccc(-c2ccc(NC(=O)c3ccc4cc(Br)ccc4c3)cc2)c1,–
2.6,COc1cc(NC(=O)c2ccc3cc(C(=N)N)ccc3c2)cc(OC)c1,IC50 (Plasminogen): 13 µM; IC50 [2]: > 62 µM; IC50 (Prothrombin): > 62 µM
16,COC(=O)c1ccc(-c2ccc(NS(=O)(=O)c3ccc4cc(OC)ccc4c3)cc2)cc1,–
14,COC(=O)c1cccc(-c2ccc(NC(=O)c3ccc4cc(C(=O)OC)ccc4c3)cc2)c1,–
9.8,COc1cccc(-c2ccc(NC(=O)c3ccc4ccccc4c3)cc2)c1,–
19,COc1cccc(-c2ccc(NS(=O)(=O)c3ccc4cc(OC)ccc4c3)cc2)c1,–
> 31,COc1ccc(-c2ccc(NC(=O)c3ccc4cc(OC)ccc4c3)cc2OC)cc1,–
> 62,O=C(Nc1ccccc1)c1ccc2cc(Br)ccc2c1,–
> 62,COc1ccc2cc(S(=O)(=O)Nc3ccc(-c4cccc(Cl)c4)cc3)ccc2c1,–
–,[H]/N=C(\N)c1ccc2cc(C(=O)Nc3ccc(CN)cc3)ccc2c1,IC50 (Plasminogen): > 62 µM; IC50 [2]: > 62 µM; IC50 (Prothrombin): > 62 µM
31,COc1ccc2cc(S(=O)(=O)Nc3ccc(-c4ccccc4)cc3)ccc2c1,–
–,COC(=O)c1cccc(-c2ccc(NS(=O)(=O)c3ccc4cc(OC)ccc4c3)cc2)c1,IC50 (Plasminogen): > 62 µM; IC50 [2]: 26 µM; IC50 (Prothrombin): > 62 µM; IC50 [4]: 2.8 µM
12,COc1ccc(-c2ccc(NC(=O)c3ccc4cc(OC)ccc4c3)cc2)cc1,–
